Converted amounts (≈) assume the structure as drawn. The source made the active and inactive calls. No cut-off for these calls is given here.
Experiments:
P388 = assay: Growth inhibition of mouse P388 cells after 48 hrs by Z1 Beckman/Coulter particle counter analysis; type: functional; conditions: P388, 48 h, read-out: ED50 (the source's name)
In short: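 Mouse P388 leukemia cells were incubated 24 h in 10% horse serum/Fisher medium, then exposed 48 h to serial compound dilutions. ED50 was calculated from cell counts on a Coulter Z1 particle counter.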

BXPC-3 = assay: Growth inhibition of human BxPC3 cells after 48 hrs by sulforhodamine B assay; type: functional; conditions: BXPC-3, 48 h
In short: (§1)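 NCI sulforhodamine B assay. Cells were seeded in 5% FBS/RPMI-1640 and incubated 24 h. Serial compound dilutions were then added for 48 h. Cells were fixed with trichloroacetic acid, stained with SRB and read by microplate reader. GI50 is the concentration giving 50% reduction in net protein increase, calculated from optical density data.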

MCF7 = assay: Growth inhibition of human MCF7 cells after 48 hrs by sulforhodamine B assay; type: functional; conditions: MCF7, 48 h; in short: as §1
SF-268 = assay: Growth inhibition of human SF268 cells after 48 hrs by sulforhodamine B assay; type: functional; conditions: SF-268, 48 h; in short: as §1
NCI-H460 = assay: Growth inhibition of human NCI-H460 cells after 48 hrs by sulforhodamine B assay; type: functional; conditions: NCI-H460, 48 h; in short: as §1
KM-20L2 = assay: Growth inhibition of human KM20L2 cells after 48 hrs by sulforhodamine B assay; type: functional; conditions: KM-20L2, 48 h; in short: as §1
DU-145 = assay: Growth inhibition of human DU145 cells after 48 hrs by sulforhodamine B assay; type: functional; conditions: DU-145, 48 h; in short: as §1
[1] = Growth inhibition of human KAT4 cells after 48 hrs by sulforhodamine B assay; type: functional; conditions: KAT-4, 48 h
SW-1736 = assay: Growth inhibition of human SW1736 cells after 48 hrs by sulforhodamine B assay; type: functional; conditions: SW-1736, 48 h
HUVEC [2] = assay: Antiangiogenic activity in HUVEC assessed as cell growth inhibition after 48 hrs by sulforhodamine B assay; type: functional, cell-based; conditions: Homo sapiens
In short: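 HUVECs were grown in EGM-2 medium and tested with the standard SRB growth assay following NCI Developmental Therapeutics Program Matrigel antiangiogenesis protocols. IC50 (concentration causing 50% inhibition) was calculated from plotted data.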

HUVEC [3] = assay: Antiangiogenic activity in HUVEC assessed as reduction of cord length at 0.01 ug/ml after 24 hrs by matrigel assay relative to control; type: functional
In short: (§2)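 Commercial HUVECs grown in EGM-2 were seeded at 2 × 10⁵ cells/mL onto Matrigel, which had been polymerized 15 min at rt and then 30 min at 37 °C, per NCI DTP protocol. Compound was added and cells were incubated 24 h, then imaged by inverted microscopy. Cord length and junction number were scored against untreated control on a scale from − (none) to +++ (same as control), with ++ = 50% of control.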

HUVEC [4] = assay: Antiangiogenic activity in HUVEC assessed as reduction of cord length at 0.001 ug/ml after 24 hrs by matrigel assay relative to control; type: functional; conditions: Homo sapiens; in short: as §2
HUVEC [5] = assay: Antiangiogenic activity in HUVEC assessed as reduction of cord length at 0.0001 ug/ml after 24 hrs by matrigel assay relative to control; type: functional, Homo sapiens; set-up: scale not given: the % may be the effect or the level left
In short: (§3)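 Matrigel was polymerised in wells (15 min rt, then 30 min 37 °C). HUVECs (2 × 10⁵ cells/mL) were added with compound and incubated 24 h, then imaged by inverted microscope. Cord length and junction number were scored semi-quantitatively versus untreated control (− none to +++ same as control).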

HUVEC [6] = assay: Antiangiogenic activity in HUVEC assessed as reduction of number of junctions at 0.01 ug/ml after 24 hrs by matrigel assay relative to control; type: functional; in short: as §2
HUVEC [7] = assay: Antiangiogenic activity in HUVEC assessed as reduction of number of junctions at 0.001 ug/ml after 24 hrs by matrigel assay relative to control; type: functional; conditions: Homo sapiens; in short: as §2
HUVEC [8] = assay: Antiangiogenic activity in HUVEC assessed as reduction of number of junctions at 0.0001 ug/ml after 24 hrs by matrigel assay relative to control; type: functional, Homo sapiens; set-up: scale not given: the % may be the effect or the level left; in short: as §3
HUVEC [9] = assay: Antiangiogenic activity in HUVEC assessed as cell growth at 0.01 ug/ml after 24 hrs by sulforhodamine B assay relative to control; type: functional, Homo sapiens
HUVEC [10] = assay: Antiangiogenic activity in HUVEC assessed as cell growth at 0.001 ug/ml after 24 hrs by sulforhodamine B assay relative to control; type: functional, Homo sapiens; conditions: for growth at 0.001 µg/mL: Homo sapiens, HUVEC, 24 h, read-out: Activity
HUVEC [11] = assay: Antiangiogenic activity in HUVEC assessed as cell growth at 0.0001 ug/ml after 24 hrs by sulforhodamine B assay relative to control; type: functional, Homo sapiens; conditions: Homo sapiens, HUVEC, 24 h; read-out: Activity
HUVEC [12] = assay: Antiangiogenic activity in HUVEC assessed as cell growth at 0.00001 ug/ml after 24 hrs by sulforhodamine B assay relative to control; type: functional; conditions: Homo sapiens, read-out: Activity
[13] = Inhibition of purified tubulin assembly after 20 mins
In short: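 Purified tubulin at 10 μM in 0.8 M monosodium glutamate (pH 6.6), 0.4 mM GTP and 4% (v/v) DMSO, with varying compound concentrations. Extent of assembly was measured after 20 min at 30 °C.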

[14] = Displacement of [3H]colchicine from tubulin at 1 uM after 10 mins
In short: (§4)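 [³H]colchicine binding: 1.0 μM tubulin with 5.0 μM [³H]colchicine and compound, incubated 10 min at 37 °C. The tubulin–colchicine complex was separated from unbound label by retention on DEAE-cellulose filters. Result is inhibition of radiolabel binding.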

[15] = Displacement of [3H]colchicine from tubulin at 10 uM after 10 mins; in short: as §4
Micrococcus luteus [16] = assay: Antibacterial activity against Micrococcus luteus Presque Isle 456 by broth microdilution method; type: functional
In short: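 Broth microdilution per NCCLS bacterial (M7-A5) and yeast standards. Compounds were reconstituted in sterile DMSO and diluted in the appropriate medium just before testing. MIC is the lowest concentration giving complete inhibition of visible growth (optically clear). Assays were repeated on separate days.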

Cryptococcus neoformans = assay: Antifungal activity against Cryptococcus neoformans ATCC 90112 by broth microdilution method
Micrococcus luteus [17] = assay: Antibacterial activity against Micrococcus luteus assessed per disc; type: functional
Neisseria gonorrhoeae [18] = assay: Antibacterial activity against Neisseria gonorrhoeae assessed per disc; type: functional
[19] = Displacement of [3H]colchicine from tubulin at 5 uM after 10 mins
In short: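 Purified tubulin 1.0 μM incubated with 5.0 μM [³H]colchicine and test compound for 10 min at 37 °C. Tubulin–colchicine complex retained on DEAE-cellulose filters to separate it from unbound label. Read-out is the percent inhibition of radiolabel binding.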

[20] = Solubility of the compound in water; type: physicochemical; conditions: buffer
In short: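 Solubility expressed as amount dissolving in 1 mL H₂O at 25 °C.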

HUVEC [21] = assay: Antiangiogenic activity in HUVEC assessed as cell growth at 0.1 ug/ml after 24 hrs by sulforhodamine B assay relative to control; type: functional, Homo sapiens
HUVEC [22] = assay: Antiangiogenic activity in HUVEC assessed as cell growth at 1 ug/ml after 24 hrs by sulforhodamine B assay relative to control; type: functional; conditions: Homo sapiens, read-out: Activity
Neisseria gonorrhoeae [23] = assay: Antibacterial activity against Neisseria gonorrhoeae ATCC 49226 by broth microdilution method; type: functional
In short: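 Broth microdilution followed NCCLS standard methods. Compounds were reconstituted in sterile DMSO and diluted in the appropriate medium immediately before testing. MIC was taken as the lowest concentration giving no visible growth (optically clear). Assays were repeated on separate days.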

SK-N-SH = assay: Growth inhibition of human SK-N-SH cells after 48 hrs by sulforhodamine B assay; type: functional; in short: as §1
SK-N-AS = assay: Growth inhibition of human SK-N-AS cells after 48 hrs by sulforhodamine B assay; type: functional; in short: as §1
IMR-32 = assay: Growth inhibition of human IMR32 cells after 48 hrs by sulforhodamine B assay; type: functional; conditions: IMR-32, 48 h; in short: as §1

SMILES | EC50 (P388) | GI50 (BXPC-3) | GI50 (MCF7) | GI50 (SF-268) | GI50 (NCI-H460) | GI50 (KM-20L2) | GI50 (DU-145) | GI50 [1] | GI50 (SW-1736) | IC50 (HUVEC [2]) | growth at 0.001 µg/mL (HUVEC [10]) | growth at 0.0001 µg/mL (HUVEC [11]) | IC50 [13] | inhibition [14] | solubility [20] | Activity (HUVEC [3]) | Activity (HUVEC [6]) | Activity (HUVEC [9]) | Activity (HUVEC [21]) | MIC (Neisseria gonorrhoeae [23]) | other results
COc1ccc(/C=C\c2cc(I)c(OC)c(OC)c2)cc1O [IODOCOMBSTATIN] | 2 ng/mL (≈ 4.85 nM) | 48 ng/mL (≈ 116 nM) | 0.22 ng/mL (≈ 0.534 nM) | 0.18 ng/mL (≈ 0.437 nM) | 0.29 ng/mL (≈ 0.704 nM) | 328 ng/mL (≈ 796 nM) | 0.18 ng/mL (≈ 0.437 nM) | 89 ng/mL (≈ 216 nM) | 2200 ng/mL (≈ 5340 nM) | 0.04 ng/mL (≈ 0.097 nM) | 14% | 18% | 2500 nM | 78% | – | – | – | – | – | – | Activity (HUVEC [3]; Homo sapiens): Active; Activity (HUVEC [4]): Active; Activity (HUVEC [5]): 75%; Activity (HUVEC [6]; Homo sapiens): Active; Activity (HUVEC [7]): Active; Activity (HUVEC [8]): 75%; growth at 0.01 µg/mL (HUVEC [9]; Homo sapiens, HUVEC, 24 h, read-out: Activity): 14%; growth at 10 pg/mL (HUVEC [12]): 90%; inhibition [15]: 100%; MIC (Micrococcus luteus [16]): 2000 ng/mL (≈ 4850 nM); MIC (Cryptococcus neoformans): 64000 ng/mL (≈ 155000 nM)
COc1ccc(/C=C\c2cc(OC)c(OC)c(OC)c2)cc1O [COMBRETASTATIN A4] | 0.3 ng/mL (≈ 0.948 nM) | 390 ng/mL (≈ 1230 nM) | – | < 1 ng/mL | 0.6 ng/mL (≈ 1.9 nM) | 61 ng/mL (≈ 193 nM) | 0.8 ng/mL (≈ 2.53 nM) | – | – | – | – | – | – | 81% | – | – | – | – | – | – | MIC (Micrococcus luteus [17]): 25 µg; MIC (Neisseria gonorrhoeae [18]): 25 µg; inhibition [19]: 95%
COc1ccc(/C=C\c2cc(I)c(OC)c(I)c2)cc1OP(=O)([O-])[O-].[Na+].[Na+] | 30 ng/mL | > 1000 ng/mL | 66 ng/mL | – | 327 ng/mL | > 1000 ng/mL | 242 ng/mL | – | – | 51 ng/mL | – | – | > 40000 nM | – | 2 mg/mL | 75% | 75% | >100% | -2% | 32000 ng/mL | Activity (HUVEC [10]): >100%; growth at 1 µg/mL (HUVEC [22]): -7%
COc1ccc(/C=C\c2cc(I)c(OC)c(I)c2)cc1OP(=O)([O-])[O-].[K+].[K+] | 3.4 ng/mL | 440 ng/mL | 50 ng/mL | 53 ng/mL | 46 ng/mL | – | 28 ng/mL | 380 ng/mL | > 10000 ng/mL | 4.9 ng/mL | 88% | 96% | – | – | 22 mg/mL | 75% | 75% | 33% | 15% | < 500 ng/mL | GI50 (SK-N-SH): 7.5 ng/mL; GI50 (SK-N-AS): 2 ng/mL; GI50 (IMR-32): 81 ng/mL

From ChEMBL document CHEMBL2021780, “Antineoplastic agents. 548. Synthesis of iodo- and diiodocombstatin phosphate prodrugs” (J Nat Prod, 2012)
